# Measurements from PubChem BioAssay AID489030 (Sanford-Burnham Center for Chemical Genomics, 2010).
# The whole screen tested about 330,000 compounds, of which about 2,400 (0.73%) were called active. Rule for the calls: active = inhibition of at least 40% at 20 µM; inactive = the rest. The list comes from a sample in which actives are over-represented; it also holds similar structures and randomly drawn compounds.
# Target: Apoptotic protease-activating factor 1 (Homo sapiens) (UniProt O14727)
# Assay: blockers of Apaf-1-driven caspase-3 activation – biochemical, DEVD-Rh110 fluorescence, uHTS, primary screen (AID 489030);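 note: plate controls were DMSO wells for no effect and DEVD-CHO caspase inhibitor wells for full effect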
# Details: reconstituted apoptosome caspase-3 activity, at 20 µM, stronger effect = higher value
# How it was run: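 Material: biochemical Apaf-1 apoptosome reconstitution. Medium: Hepes buffer, pH 7.5. Also added: cytochrome c activation, bis-DEVD rhodamine 110 substrate. Timing: 30 min compound preincubation, 50 min activation, room temperature. Measured by: rhodamine 110 fluorescence at Ex 480/Em 540 nm.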
# Sequence of Apoptotic protease-activating factor 1 (Homo sapiens) (O14727 whole entry, looked up): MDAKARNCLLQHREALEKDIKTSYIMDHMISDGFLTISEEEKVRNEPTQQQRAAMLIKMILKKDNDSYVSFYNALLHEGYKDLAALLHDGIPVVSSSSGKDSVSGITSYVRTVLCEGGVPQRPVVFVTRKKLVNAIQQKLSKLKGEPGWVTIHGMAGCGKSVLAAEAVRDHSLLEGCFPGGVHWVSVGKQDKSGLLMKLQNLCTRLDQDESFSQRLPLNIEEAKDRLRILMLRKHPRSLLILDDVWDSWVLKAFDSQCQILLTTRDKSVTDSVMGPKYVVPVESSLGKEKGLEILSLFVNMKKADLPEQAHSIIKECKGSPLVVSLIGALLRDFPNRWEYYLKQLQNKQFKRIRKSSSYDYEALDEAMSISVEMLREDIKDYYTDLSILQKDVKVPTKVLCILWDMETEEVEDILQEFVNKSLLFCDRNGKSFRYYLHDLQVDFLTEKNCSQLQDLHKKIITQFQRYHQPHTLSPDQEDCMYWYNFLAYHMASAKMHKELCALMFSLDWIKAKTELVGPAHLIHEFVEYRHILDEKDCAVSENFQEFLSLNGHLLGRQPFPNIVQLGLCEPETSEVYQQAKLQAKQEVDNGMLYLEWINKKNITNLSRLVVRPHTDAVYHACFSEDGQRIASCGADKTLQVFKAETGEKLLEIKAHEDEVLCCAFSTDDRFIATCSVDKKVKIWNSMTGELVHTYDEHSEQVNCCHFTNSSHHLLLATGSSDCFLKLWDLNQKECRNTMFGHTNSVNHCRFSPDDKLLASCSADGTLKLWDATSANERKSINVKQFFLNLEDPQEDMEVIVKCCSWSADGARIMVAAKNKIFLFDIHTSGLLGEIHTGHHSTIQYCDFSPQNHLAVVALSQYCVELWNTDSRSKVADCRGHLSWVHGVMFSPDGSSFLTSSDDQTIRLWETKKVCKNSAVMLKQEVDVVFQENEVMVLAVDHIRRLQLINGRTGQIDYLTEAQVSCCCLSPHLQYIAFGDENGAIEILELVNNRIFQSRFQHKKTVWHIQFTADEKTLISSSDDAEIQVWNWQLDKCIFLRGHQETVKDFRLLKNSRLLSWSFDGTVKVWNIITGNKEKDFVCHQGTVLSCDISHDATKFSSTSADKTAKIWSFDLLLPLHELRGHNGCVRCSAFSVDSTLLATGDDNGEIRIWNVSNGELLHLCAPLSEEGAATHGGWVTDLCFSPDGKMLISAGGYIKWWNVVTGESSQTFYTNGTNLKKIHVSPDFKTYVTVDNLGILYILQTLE
row,Structure (SMILES),inhibition
1,CCOC(=O)N1CCN(C(=O)COCc2cc(-c3ccc4c(c3)OCO4)on2)CC1,15.6% (inactive)
2,CCCCCCc1cc2cc(-c3nnc(-c4ccccc4)o3)c(=O)oc2cc1O,67.8% (active)
3,COC(=O)c1ccc(COC(=O)C2CCN(S(=O)(=O)c3c(Cl)cccc3Cl)CC2)o1,0.83% (inactive)
4,CCOc1ccc(CNC(=O)C2CCCN(c3nnc(C)c4c(C)n(-c5ccccc5)nc34)C2)cc1 (stereo not given),23.8% (inactive)
5,C#CCOCCOCCOCCNc1nc(N2CCN(C(=O)[C@H](CCCCN)n3cc([C@@H](N)C(C)CC)nn3)CC2)nc(N2CCN(C(=O)[C@H](Cc3ccc(O)cc3)n3cc([C@@H](N)C(C)CC)nn3)CC2)n1 (stereo not given in full),-9.37% (inactive)
6,Cc1ccc2c(c1)C1CN(C)CCC1N2S(=O)(=O)c1ccc(Oc2ccc([N+](=O)[O-])cc2)cc1 (stereo not given),59.9% (active)
7,COC(=O)c1ccccc1NC(=O)CN(Cc1ccccc1)S(C)(=O)=O,-17.6% (inactive)
8,Cc1noc(C)c1S(=O)(=O)N(C)C[C@H]1Oc2ccc(NC(=O)C3CCCCC3)cc2C(=O)N([C@H](C)CO)C[C@@H]1C,1.34% (inactive)
9,Cc1ccc2nc(N3CCN(C(=O)c4ccco4)CC3)sc2c1,41.9% (active)
10,Nc1nc(NCC(=O)O)nc(N2CCCCCC2)c1[N+](=O)[O-],-0.54% (inactive)
11,CC(C)N(C(=O)[C@H]1C[C@H](CC(=O)NC(C)(C)C)C(=O)N2CCc3c([nH]c4ccc(Cl)cc34)[C@]12C)C(C)C,29.3% (inactive)
12,CC(C)Oc1ccc(Cc2n[nH]c(=S)n2Cc2ccccc2)cc1Cl,-15.3% (inactive)
13,NC(N)=N/N=C/c1ccc(OCc2ccc(Cl)cc2Cl)cc1,65.5% (active)
14,CC(=O)N1N=C(c2ccncc2)OC1(Cc1ccccc1)Cc1ccccc1,3.9% (inactive)
15,CC(=O)c1c(C)[nH]c(C(=O)OCC(=O)NCCC(C)C)c1C,-7.2% (inactive)
16,COc1cnc(SCc2ccc(Cl)c(Cl)c2)nc1Cl,0.38% (inactive)
17,COc1cc(C2C(C(=O)c3cccs3)=C(O)C(=O)N2CCN2CCOCC2)ccc1OCCC(C)C (stereo not given),6.88% (inactive)
18,CCc1nc(C)ccc1OCC(=O)N(CC)CC,-18.1% (inactive)
19,CCCN1CCn2c3c(c4cc(Br)ccc42)CCCC31 (stereo not given),12.8% (inactive)
20,CC(=O)c1ccc(NC(=O)CSc2nc3ccccc3c(=O)n2CCCN2CCOCC2)cc1,2.62% (inactive)
21,CC(C)n1cnc2c(NCc3ccccc3)cc(N[C@@H](CO)Cc3ccccc3)cc21,94.5% (active)
22,N#CCc1c(C#N)c(N)nc(N2CCCC2)c1C#N,-2.29% (inactive)
23,CCOC(=O)c1ccc(NC(=O)c2c(NCc3ccccc3)[nH]c(=O)[nH]c2=O)cc1,3.08% (inactive)

row,Structure (SMILES),inhibition
1,CC(C)c1nc(SCC(=O)Nc2cccc(C(=O)O)c2)c2c3c(sc2n1)CCCC3,7.92% (inactive)
2,C#CCOCCOCCOCCNc1nc(N2CCN(C(=O)CCCCCCCCCCNC(=O)[C@H]([C@@H](C)CC)n3cc(CCCCN=C(N)N)nn3)CC2)nc(N2CCN(C(=O)CCCCCCCCCCNC(=O)[C@H](CO)n3cc(CCCSC)nn3)CC2)n1,59.2% (active)
3,CC(C)Cn1c(N)c(C(=O)NCc2cccs2)c2nc3ccccc3nc21,63.4% (active)
4,O=Cc1c(Cl)cccc1Cl,-4.79% (inactive)
5,CN1C(=O)/C(=C/c2ccco2)SC1=Nc1cccc(C(=O)O)c1,20% (inactive)
6,CC(=O)c1ccc(S(=O)(=O)Nc2ccc(C(=O)NCC(c3ccccc3)N(C)C)cc2)cc1 (stereo not given),-18.1% (inactive)
7,Cn1cncc1C#Cc1c(-c2ccsc2)sc2ccccc12,33.5% (inactive)
8,CC[C@@H](C)[C@@H](C(=O)N1CCN(C(=O)OC(C)(C)C)CC1)n1cc(CCC(=O)O)nn1,-7.69% (inactive)
9,ON=C1/C(=N\O)CC2(C/C1=N/O)OCCO2,-16% (inactive)
10,C#CCOCCOCCOCCNc1nc(N2CCN(C(=O)CCCCCCCCCCNC(=O)Cn3cc(CCCCCN)nn3)CC2)nc(N2CCN(C(=O)CCCCCCCCCCNC(=O)[C@H](CO)n3cc(CCCSC)nn3)CC2)n1,60.7% (active)
11,CN(C(=O)CN1C(=O)CCSc2ccc(S(=O)(=O)N3CCCC3)cc21)c1ccccc1,-2.73% (inactive)
12,Cc1ccc(OCCNC(=O)CCNS(=O)(=O)c2ccc(Br)cc2)cc1,11.6% (inactive)
13,COc1ccc(C(=O)NNc2cc(C)nc(NNC(=O)c3ccc(OC)cc3)n2)cc1,8.09% (inactive)
14,CCCCNC(=O)C(C)N(CCN(C)C)C(=O)CCCCCN1C(=O)NC(c2ccc(Cl)cc2)C(C(=O)OCc2ccccc2)=C1C (stereo not given),67.1% (active)
15,COc1ccccc1CNC(=O)[C@@H]1CCCN1C(=O)[C@@H]1Cc2ccccc2CN1C(=O)OC(C)(C)C,11% (inactive)
16,CCOC(=O)Cn1nnnc1C,-24.4% (inactive)
17,CCN(CC)CCOc1ccc2c(c1)C(=NNC(=O)c1ccccn1)c1cc(OCCN(CC)CC)ccc1-2,52.5% (active)
18,COc1ccc(OC)c(NC(=S)N2CCc3ccccc3C2)c1,-1.06% (inactive)
19,CCCNC(=O)OC[C@H]1O[C@H](CCO/N=C/[C@@H](NS(=O)(=O)c2ccc(C)cc2)[C@H](C)/C=C/CC(=O)OC)C=C[C@@H]1Oc1ccc(OC)cc1,9.15% (inactive)
20,CCOc1[nH]n(-c2ccc(Cl)cc2)c(=O)c1C=Nc1ccc(O)cc1,66.9% (active)
21,CCC(=O)c1ccc(OCC(=O)Nc2ccc(N3CCCCC3)cc2)cc1,-8.58% (inactive)
22,c1ccc(-n2nc3ccccc3n2)cc1,2.62% (inactive)
23,O=C(OCc1ccccc1F)c1ccc2c(c1)OCCO2,9.05% (inactive)

row,Structure (SMILES),inhibition
1,CCC(C)[C@@H](C(=O)N1CCNCC1)n1cc(CCCCN)nn1 (stereo not given in full),-4.43% (inactive)
2,CCOCCCNS(=O)(=O)Cc1ccccc1,5.85% (inactive)
3,CC[C@]1(C(=O)OC)[C@H]2C(=O)N(Cc3ccccc3)C(=O)[C@H]2[C@H]2CN=C(SCc3ccccc3)N21,25.2% (inactive)
4,COc1ccc(CNC(=O)c2ccc(NS(=O)(=O)c3ccc4[nH]c(=O)[nH]c4c3)cc2)cc1OC,8.25% (inactive)
5,O=C(c1snnc1-c1ccccc1)N1CCOCC1,-11.7% (inactive)
6,CCOc1ccc(N(CC(=O)NCCc2ccc(OC)cc2)S(C)(=O)=O)cc1,5.5% (inactive)
7,CC(=O)N(C1=C(Cl)C(=O)c2ccccc2C1=O)c1ccc(C(=O)O)cc1,89% (active)
8,CCc1cc(C(=O)OC)c(NC(=O)CC2Sc3ccc(C(F)(F)F)cc3NC2=O)s1 (stereo not given),22.8% (inactive)
9,C[C@@H](CN1CCC[C@H]1CN1C(N)=NC[C@@H]1Cc1ccccc1)N1C[C@@H](Cc2ccccc2)N(CCCC2CCCC2)C1=N,70.9% (active)
10,Cn1c(SCC(=O)C(C)(C)C)nnc1-c1ccccn1,-10.6% (inactive)
11,CCc1nc(C)cn1S(=O)(=O)c1cc([N+](=O)[O-])ccc1Cl,2.1% (inactive)
12,Cc1ccc(C(C)C)c(OCc2nnc(SCC(=O)Nc3nccs3)n2C)c1,11.4% (inactive)
13,C#CCOCCOCCOCCNc1nc(N2CCN(C(=O)[C@H](CCC(=O)O)n3cc(C(N)CO)nn3)CC2)nc(N2CCN(C(=O)[C@H](CCCCN)n3cc(C(N)[C@H](C)CC)nn3)CC2)n1 (stereo not given in full),20.3% (inactive)
14,C=CCn1c(C(C)NC(=O)CC)nc2ccccc21 (stereo not given),-0.828% (inactive)
15,Cc1nc2ccccc2nc(C)c1=NOCc1ccc(Cl)cc1Cl,8.52% (inactive)
16,Cc1ccc(NC2=NC(c3ccccc3)n3c(nc(C)cc3=O)N2)cc1 (stereo not given),5.19% (inactive)
17,COc1cccc(NC(=O)CSc2nccn(-c3ccc4c(c3)OCCO4)c2=O)c1,5.15% (inactive)
18,CCCC[C@@H]1CN=C(N)N1CCCC,8.23% (inactive)
19,C/C(=N\NC(=O)CNc1cccc2ccccc12)c1ccc(Br)s1,90.2% (active)
20,CCCCN(CCCC)CCC(O)c1cc2c(Cl)cc(Cl)cc2c2cc(C(F)(F)F)ccc12 (stereo not given),48.9% (active)
21,O=C(COc1ccccc1[N+](=O)[O-])N/N=C/c1ccc[nH]1,-17.6% (inactive)
22,COc1cc(OC)cc(-c2sc3ccc(OC)cc3c2-c2ccc3cc[nH]c3c2)c1,7.8% (inactive)
23,c1ccc2c(CCN3CCNC[C@H]3Cc3cccc4ccccc34)cccc2c1,67% (active)

row,Structure (SMILES),inhibition
1,COc1cccc(C(=O)NCCS(=O)(=O)NCC2CCCO2)c1 (stereo not given),-2.68% (inactive)
2,CN1CCC(CN)(N2CCN(c3ccccc3)CC2)CC1,6.96% (inactive)
3,Cc1cc2oc3ccc(NCCC4CCCN4C)cc3c(=O)c2cc1C (stereo not given),46.9% (active)
4,COc1cc(/C=C2/C(=O)NN(c3cccc(Cl)c3)C2=O)cc(Br)c1O,5.53% (inactive)
5,OC(CNCC1CCCO1)Cn1c2ccc(Br)cc2c2cc(Br)ccc21 (stereo not given),43.4% (active)
6,COC(=O)c1ccc(NC(=O)c2cc3c(CO)cnc(C)c3oc2=Nc2cccc(C(N)=O)c2)cc1,-28.9% (inactive)
7,Oc1cc(O)c2c(c1)OC(c1ccc(O)c(O)c1)C(O)C2 (stereo not given),-2.63% (inactive)
8,COc1cccc(-n2c(N)cc(=O)nc2SCC(=O)Nc2cc(C)on2)c1,0.469% (inactive)
9,C#CCOCCOCCOCCNc1nc(N2CCN(C(=O)C([C@@H](C)CC)n3cc(C(N)COC(=O)C(F)(F)F)nn3)CC2)nc(N2CCN(C(=O)[C@H](CCCCN)n3cc(C(N)CC(C)C)nn3)CC2)n1 (stereo not given in full),4.38% (inactive)
10,O=C(CCNS(=O)(=O)c1ccccc1)NCCCc1ccccc1,4.81% (inactive)
11,COc1nc(NC2CCCCC2)nc(N2CCCCCC2)n1,15.5% (inactive)
12,O=C(NCCCn1ccnc1)c1cc2c(s1)CCCC2,11.9% (inactive)
13,C=CCn1c(N)c(C(=O)OCC(C)C)c2nc3ccccc3nc21,54.1% (active)
14,O=S(=O)(c1cccc(C(F)(F)F)c1)N1CCN(c2cnccn2)CC1,-23.4% (inactive)
15,CCc1ccc(CN(C)C(=O)CCc2nnc(-c3ccc(-c4ccccc4)cc3)o2)nc1,12.9% (inactive)
16,CCOc1cc(NC(=S)NCCCN(C)C)c(OCC)cc1NC(=O)C1CC1,-14.8% (inactive)
17,C=C(C)CSc1nc(N)c2c3c(sc2n1)CCC3,-16.8% (inactive)
18,O=c1nc(N/N=C/c2ccco2)cn[nH]1,2.62% (inactive)
19,CN(CCc1cn[nH]c1)C(=O)CC1C(=O)NCCN1Cc1cccc(Oc2ccccc2)c1 (stereo not given),13% (inactive)
20,O=C(COC(=O)C1(c2ccc(F)cc2)CCCC1)N1CCNC1=O,-3.12% (inactive)
21,COc1ccc(NS(=O)(=O)c2ccc3oc(SCC(N)=O)nc3c2)cc1,4.33% (inactive)
